The source made the active and inactive calls. No cut-off for these calls is given here.
Columns and labels:
Cannabinoid receptor 2 [1] = target: T1, Cannabinoid receptor 2 (Homo sapiens, UniProt P34972); experiment: Agonist activity at human CB2 receptor after 1 hr by [35S]-GTPgammaS binding assay; type: functional
Cannabinoid receptor 2 [2] = target: T1, Cannabinoid receptor 2; experiment: Displacement of [3H]-CP55940 from human CB2 receptor after 1 hr by scintillation counting analysis
Cannabinoid receptor 1 = Cannabinoid receptor 1 (Homo sapiens, UniProt P21554); experiment: Displacement of [3H]-CP55940 from human CB1 receptor after 1 hr by scintillation counting analysis
Mus musculus [3] = experiment: Anticolitis activity in TNBS-induced C57Bl6 mouse acute colitis model assessed as reduction of mortality rate at 0.1 to 10 mg/kg, po qd administered over 7 days, starting 2 days prior to TNBS challenge measured 5 days post TNBS challenge relative to vehicle-treated control; type: functional, organism-based
How it was run: (§1)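 Mice given test article orally in carboxymethyl cellulose once daily at 0.1, 1 or 10 mg/kg for 7 days, beginning 2 days before TNBS colitis induction; vehicle-only (CMC) controls. Survival followed throughout; body weight loss, semiquantitative macroscopic colon score, histological score and colonic TNFα and IL-1β mRNA assessed at euthanasia 5 days after TNBS. Mean ± SEM, 10 mice per group.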

Mus musculus [4] = experiment: Anticolitis activity in po dosed TNBS-induced C57Bl6 mouse acute colitis model assessed as reduction of body weight loss administered as qd over 7 days, starting 2 days prior to TNBS challenge measured 5 days post TNBS challenge; type: functional, organism-based; how it was run: as §1
[5] = Permeability across apical to basolateral side in human Caco2 cells at 10 uM after 60 mins; type: ADME, cell-based; conditions: Caco-2, read-out: permeability
Mus musculus [6] = experiment: Anticolitis activity in TNBS-induced C57Bl6 mouse acute colitis model assessed as decrease in bowel thickness and areas of ulceration at 10 mg/kg, po qd administered over 7 days, starting 2 days prior to TNBS challenge measured 5 days post TNBS challenge (reference value: 4.9); type: functional
How it was run: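 Mouse acute colitis induced by TNBS. Compound given orally in carboxymethyl cellulose (CMC) once daily at 0.1, 1 and 10 mg/kg for 7 days, starting 2 days before induction; controls received CMC alone. Mice euthanised 5 days after TNBS. Colon damage graded with a semiquantitative macroscopic score; mean ± SEM of 10 mice per group, compared with vehicle.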

Mus musculus [7] = experiment: Anticolitis activity in TNBS-induced C57Bl6 mouse acute colitis model assessed as downregulation of IL-1beta mRNA expression in colon at 10 mg/kg, po qd administered over 7 days, starting 2 days prior to TNBS challenge measured 5 days post TNBS challenge by real-time PCR analysis; type: functional, organism-based; parameters: dose 10 mg/kg; how it was run: as §1
Mus musculus [8] = experiment: Anticolitis activity in TNBS-induced C57Bl6 mouse acute colitis model assessed as downregulation of TNF-alpha mRNA expression in colon at 10 mg/kg, po qd administered over 7 days, starting 2 days prior to TNBS challenge measured 5 days post TNBS challenge by real-time PCR analysis; type: functional, organism-based; parameters: dose 10 mg/kg; how it was run: as §1
hERG (KCNH2) = hERG (KCNH2) (Homo sapiens, UniProt Q12809); experiment: Binding affinity to human ERG expressed in HEK293 cells assessed as inhibition of tail current at 1 uM after 5 to 10 mins by patch-clamp assay relative to control; type: cell-based; conditions: HEK293 cells expressing human ERG
How it was run: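 hERG-expressing HEK 293 cells, conventional whole-cell patch clamp; compound at 1 μM applied cumulatively for 5–10 min at room temperature; tail current inhibition read.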

Mus musculus [9] = experiment: Anticolitis activity in po dosed TNBS-induced C57Bl6 mouse acute colitis model assessed as decrease in bowel thickness and areas of ulceration administered as qd over 7 days, starting 2 days prior to TNBS challenge measured 5 days post TNBS challenge; type: functional, organism-based; how it was run: as §1
Mus musculus [10] = experiment: Anticolitis activity in TNBS-induced C57Bl6 mouse acute colitis model assessed as decrease in degree of inflammation infiltrate, presence of erosion, ulceration, necrosis and depth, surface extension of lesions at 10 mg/kg, po qd administered over 7 days, starting 2 days prior to TNBS challenge measured 5 days post TNBS challenge by Giemsa staining relative to vehicle-treated control; type: functional; parameters: scale not given: the % may be the effect or the level left; how it was run: as §1
MDCK-II = experiment: Inhibition of MDR1 in MDCK2 cells at 10 uM after 30 mins by calcein AM uptake assay relative to control; type: cell-based; conditions: Canis lupus familiaris
How it was run: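 MDR1-MDCKII cells; P-gp function read as cellular calcein AM uptake after 30 min incubation at 37 °C.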

[11] = Fraction unbound in human plasma after 18 hrs by equilibrium dialysis method; type: ADME, cell-free
How it was run: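 Plasma protein binding by equilibrium dialysis, 18 h at 37 °C.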

[12] = Metabolic stability in human liver microsomes assessed as compound remaining at 1 uM after 60 mins; type: ADME; conditions: read-out: Stability
How it was run: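 Compound (1 μM) incubated with human liver microsomes (0.3 mg/mL) at 37 °C, sampled at 0 and 60 min; percent remaining reported.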

Chain of Cannabinoid receptor 1 (P21554 whole entry): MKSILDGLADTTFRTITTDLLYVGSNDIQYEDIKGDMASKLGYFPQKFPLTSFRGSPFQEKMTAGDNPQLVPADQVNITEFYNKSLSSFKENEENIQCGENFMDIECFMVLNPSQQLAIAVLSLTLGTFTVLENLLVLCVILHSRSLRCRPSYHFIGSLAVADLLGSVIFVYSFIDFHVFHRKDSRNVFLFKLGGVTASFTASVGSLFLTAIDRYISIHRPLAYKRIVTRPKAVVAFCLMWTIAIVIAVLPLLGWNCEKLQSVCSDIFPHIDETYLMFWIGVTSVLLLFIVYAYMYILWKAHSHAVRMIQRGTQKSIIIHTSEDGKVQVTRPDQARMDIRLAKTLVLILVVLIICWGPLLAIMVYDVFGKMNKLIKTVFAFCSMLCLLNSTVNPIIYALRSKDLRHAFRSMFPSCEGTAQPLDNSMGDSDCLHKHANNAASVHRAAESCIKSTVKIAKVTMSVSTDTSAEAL
T1 sequence (P34972 whole entry): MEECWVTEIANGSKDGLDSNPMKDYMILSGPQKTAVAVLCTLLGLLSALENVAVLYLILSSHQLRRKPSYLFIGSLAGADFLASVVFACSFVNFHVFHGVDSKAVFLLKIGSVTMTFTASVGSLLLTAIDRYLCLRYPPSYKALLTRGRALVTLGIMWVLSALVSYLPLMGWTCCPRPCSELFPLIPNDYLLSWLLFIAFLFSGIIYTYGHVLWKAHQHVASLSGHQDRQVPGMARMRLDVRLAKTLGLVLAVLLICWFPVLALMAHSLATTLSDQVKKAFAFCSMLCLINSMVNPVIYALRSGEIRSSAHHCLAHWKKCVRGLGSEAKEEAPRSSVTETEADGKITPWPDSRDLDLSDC
Chain of hERG (KCNH2) (Q12809 whole entry): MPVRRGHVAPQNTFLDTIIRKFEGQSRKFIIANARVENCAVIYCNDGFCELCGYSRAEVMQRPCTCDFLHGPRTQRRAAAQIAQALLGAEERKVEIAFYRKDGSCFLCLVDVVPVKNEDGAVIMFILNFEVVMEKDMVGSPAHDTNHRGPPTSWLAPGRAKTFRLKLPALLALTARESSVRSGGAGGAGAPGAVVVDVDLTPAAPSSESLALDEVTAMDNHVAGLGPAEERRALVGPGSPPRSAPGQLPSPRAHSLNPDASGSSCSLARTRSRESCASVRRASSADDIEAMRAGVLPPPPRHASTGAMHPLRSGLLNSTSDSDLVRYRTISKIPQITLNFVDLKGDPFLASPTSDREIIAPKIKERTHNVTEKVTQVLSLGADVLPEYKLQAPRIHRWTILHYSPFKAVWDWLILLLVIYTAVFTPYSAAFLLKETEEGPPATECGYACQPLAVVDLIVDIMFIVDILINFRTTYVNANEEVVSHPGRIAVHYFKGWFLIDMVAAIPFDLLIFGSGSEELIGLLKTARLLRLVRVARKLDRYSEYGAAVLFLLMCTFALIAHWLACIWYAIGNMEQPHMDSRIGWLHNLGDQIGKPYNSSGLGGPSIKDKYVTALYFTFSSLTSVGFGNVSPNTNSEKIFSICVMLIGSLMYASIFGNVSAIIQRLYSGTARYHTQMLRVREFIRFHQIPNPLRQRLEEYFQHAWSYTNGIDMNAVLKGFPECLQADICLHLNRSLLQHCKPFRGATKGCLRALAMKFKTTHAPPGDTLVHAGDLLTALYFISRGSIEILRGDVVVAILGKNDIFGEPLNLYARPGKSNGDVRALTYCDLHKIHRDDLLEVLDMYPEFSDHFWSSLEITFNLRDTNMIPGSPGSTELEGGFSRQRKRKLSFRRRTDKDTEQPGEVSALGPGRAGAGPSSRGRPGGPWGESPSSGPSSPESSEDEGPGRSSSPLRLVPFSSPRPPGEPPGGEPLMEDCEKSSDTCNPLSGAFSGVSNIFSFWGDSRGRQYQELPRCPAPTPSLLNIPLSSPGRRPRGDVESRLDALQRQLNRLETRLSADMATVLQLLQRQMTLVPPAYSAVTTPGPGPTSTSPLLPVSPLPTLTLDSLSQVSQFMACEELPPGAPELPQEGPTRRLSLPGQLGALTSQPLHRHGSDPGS

Compound: CCCCCn1cc2c(=O)n(C3CCCCC3)nc-2c2ccccc21
- Emax (Cannabinoid receptor 2 [1]): 160%

Compound: CCCCCn1c(-c2ccccc2)c2c(=O)n(-c3ccc(OC)cc3)nc-2c2ccccc21
- Ki (Cannabinoid receptor 2 [2]): > 3 µM
- Ki (Cannabinoid receptor 1): > 3 µM

Compound: CCCCCn1cc2c(=O)n(-c3ccc(OC)cc3)nc-2c2ccccc21
- Ki (Cannabinoid receptor 2 [2]): > 3 µM
- Ki (Cannabinoid receptor 1): > 3 µM

Compound: CCCCCn1cc(C(=O)NCC23CC4CC(CC(C4)C2)C3)c(=O)c2ccccc21
- Ki (Cannabinoid receptor 2 [2]): 0.0216 µM
- Ki (Cannabinoid receptor 1): > 3 µM

Compound: CCCCCn1cc2c(=O)n(CC3CCCCC3)nc-2c2ccccc21
- Emax (Cannabinoid receptor 2 [1]): 149%

Compound: CCCCCn1c(-c2ccccc2)c2c(=O)[nH]nc-2c2ccccc21
- Ki (Cannabinoid receptor 2 [2]): > 3 µM
- Ki (Cannabinoid receptor 1): > 3 µM

Compound: CCCCCn1c(-c2ccccc2)c2c(=O)n(-c3ccccc3)nc-2c2ccccc21
- Ki (Cannabinoid receptor 2 [2]): > 3 µM
- Ki (Cannabinoid receptor 1): > 3 µM

Compound: CCCCCn1c(-c2ccccc2)c2c(=O)n(Cc3ccccc3)nc-2c2ccccc21
- Ki (Cannabinoid receptor 2 [2]): > 3 µM
- Ki (Cannabinoid receptor 1): > 3 µM

Compound: CCCCCn1cc2c(=O)n(-c3ccccc3)nc-2c2ccccc21
- Ki (Cannabinoid receptor 2 [2]): 1.36 µM
- Ki (Cannabinoid receptor 1): > 3 µM

Compound: CCCCCn1cc2c(=O)n(CCCc3ccccc3)nc-2c2ccccc21
- Ki (Cannabinoid receptor 2 [2]): > 3 µM
- Ki (Cannabinoid receptor 1): > 3 µM

Compound: CCCCCn1c(-c2ccccc2)c2c(=O)n(CCCc3ccccc3)nc-2c2ccccc21
- Ki (Cannabinoid receptor 2 [2]): > 3 µM
- Ki (Cannabinoid receptor 1): > 3 µM

Compound: CCCCCn1cc2c(=O)n(CCC34CC5CC(CC(C5)C3)C4)nc-2c2ccccc21
- Ki (Cannabinoid receptor 1): > 3 µM

Compound: CCCCCn1c(-c2ccccc2)c2c(=O)n(-c3cccc(C(F)(F)F)c3)nc-2c2ccccc21
- Ki (Cannabinoid receptor 2 [2]): > 3 µM
- Ki (Cannabinoid receptor 1): > 3 µM

Compound: CCCCCn1cc2c(=O)n(CCC3CCCCC3)nc-2c2ccccc21
- Emax (Cannabinoid receptor 2 [1]): 141%

Compound: CCCCCn1cc(C(=O)NC23CC4CC(CC(C4)C2)C3)c(=O)c(-c2ccncc2)c1C
- Ki (Cannabinoid receptor 1): > 1 µM

Compound: CCCCCn1cc2c(=O)n(-c3cccc(C(F)(F)F)c3)nc-2c2ccccc21
- Ki (Cannabinoid receptor 2 [2]): 0.0292 µM
- Ki (Cannabinoid receptor 1): > 3 µM

Compound: CCCCCn1cc2c(=O)n(CC34CC5CC(CC(C5)C3)C4)nc-2c2ccccc21
- Activity (Mus musculus [3]): Active
- Activity (Mus musculus [4]): Dose-dependent effect
- Papp A→B at 1 h, 10 µM [5]: 0.8 ×10⁻⁶ cm/s
- fold change (FC) (Mus musculus [6]): 1.7
- Activity (Mus musculus [7]): Active
- Activity (Mus musculus [8]): inactive
- inhibition at 1 µM (hERG (KCNH2)): 35.5%
- Activity (Mus musculus [9]): Dose-dependent effect
- Activity (Mus musculus [10]): 65%
- inhibition (MDCK-II): 30.6%
- fraction unbound at 18 h [11]: < 1
- Ki (Cannabinoid receptor 1): > 3 µM
- Emax (Cannabinoid receptor 2 [1]): 163%
- remaining at 1 h, 1 µM [12]: 64%
